Calls of active or inactive are those of the source. No cut-off for these calls is given here. Some results are limits rather than exact numbers.

Holding throughout (assay type): protein-complex assay
The target of test [1] is T1, Programmed cell death protein 1/Programmed cell death 1 ligand 1 (Homo sapiens, UniProt Q15116+Q9NZQ7). The test is described as follows: Antagonist activity at PD1/PD-L1 (unknown origin).
Test [2] addresses T1, Programmed cell death protein 1/Programmed cell death 1 ligand 1. The test is described as follows: Antagonist activity at PD1/PD-L1 (unknown origin) assessed as disruption of PD-1/PD-L1 complex by measuring PD-L1 dimerization at 50 uM measured after 2 hrs by HTRF assay.
For test [3] the target is unchanged. The test is described as follows: Antagonist activity at PD1/PD-L1 (unknown origin) assessed as disruption of PD-1/PD-L1 complex by measuring PD-L1 dimerization by 1H-NMR analysis. The following applies: filed as antagonist. Put shortly:
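PD-L1 was expressed in E. coli BL21 (DE3) as inclusion bodies, then refolded by drop-wise dilution into 0.1 M Tris pH 8.0, 1 M L-Arg HCl, 2 mM EDTA, and 0.25 mM each of oxidized and reduced glutathione. It was dialyzed against 10 mM Tris pH 8.0 with 20 mM NaCl. Final size-exclusion chromatography was run in PBS pH 7.4 for NMR.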

In test [4] the target is T2, Programmed cell death protein 1/Programmed cell death 1 ligand 1 (Homo sapiens, UniProt Q9NZQ7). The test is described as follows: Antagonist activity at PD1/PD-L1 (unknown origin) assessed as disruption of PD-1/PD-L1 complex by measuring PD-L1 dimerization measured after 2 hrs by HTRF assay. Put shortly:
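PD-1/PD-L1 binding measured by HTRF with a commercial kit following the kit protocol, at 20 μL final volume. Each compound was run as its own dilution series, and plates were incubated 2 h at RT before the TR-FRET read. Signals were background-subtracted on the negative control and normalized to the positive control. Averaged data were fitted with a normalized Hill equation to give the IC50.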
In general terms: In TR-FRET formats the signal depends on donor and acceptor labels being close together.

Test [5] addresses T2, Programmed cell death protein 1/Programmed cell death 1 ligand 1. As to the kind of experiment: Antagonist activity at human PD1/PD-L1 preincubated with PD-L1 for 1 hr followed by incubation with PD1 for 1 hr by ELISA.
The target in test [6] is T1, Programmed cell death protein 1/Programmed cell death 1 ligand 1. The test is described as follows: Antagonist activity at human PD1/PD-L1.

T2 sequence (Q15116 whole entry): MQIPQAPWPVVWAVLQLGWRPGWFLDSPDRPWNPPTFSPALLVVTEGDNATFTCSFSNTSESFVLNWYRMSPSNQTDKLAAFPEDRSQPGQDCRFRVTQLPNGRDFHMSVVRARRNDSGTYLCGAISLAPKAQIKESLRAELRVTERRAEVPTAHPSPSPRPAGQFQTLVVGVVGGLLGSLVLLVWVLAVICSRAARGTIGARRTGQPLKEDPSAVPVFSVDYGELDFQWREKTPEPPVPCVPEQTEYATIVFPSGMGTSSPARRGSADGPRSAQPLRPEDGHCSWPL
T2 sequence (Q9NZQ7 whole entry): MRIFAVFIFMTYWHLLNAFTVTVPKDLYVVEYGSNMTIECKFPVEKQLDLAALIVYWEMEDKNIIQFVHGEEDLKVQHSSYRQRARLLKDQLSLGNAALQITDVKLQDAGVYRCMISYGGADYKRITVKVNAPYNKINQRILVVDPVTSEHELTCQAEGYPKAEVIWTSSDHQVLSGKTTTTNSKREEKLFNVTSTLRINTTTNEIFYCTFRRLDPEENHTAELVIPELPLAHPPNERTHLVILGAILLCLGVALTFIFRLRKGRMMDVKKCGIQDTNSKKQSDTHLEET
T1 sequence (Q15116 whole entry): as the sequence (Q15116 whole entry) above
T1 sequence (Q9NZQ7 whole entry): as the sequence (Q9NZQ7 whole entry) above

For orientation: IC50 means the point on the concentration scale where inhibition reaches its midpoint. For `CC(O)C(NC(=O)NC(CC(N)=O)c1nc(C(N)CO)no1)C(=O)O` (stereo not drawn), the IC50 in test [1] was determined as 5000 µM.
For `Cc1c(COc2ccc3nc(CN)c(NCc4cccc(-c5nn[nH]n5)c4)n3c2)cccc1-c1ccc(F)cc1`, in test [2], the result was inactive.
As for `Cc1c(Oc2ccc3nc(CN)c(NCc4ccccc4)n3c2)cccc1-c1ccccc1`, the result in test [2] (filed as antagonist) and in test [3] was Active.
As for `Cc1c(COc2ccc3nc(CN)c(NCc4ccccc4)n3c2)cccc1-c1ccccc1`, the result in test [2] (filed as antagonist) and in test [3] was Active. The IC50 in test [4] is 10.2 µM.
Consider `Cc1c(COc2ccc3nc([C@H](N)CO)c(NCc4ccccc4)n3c2)cccc1-c1ccccc1`, for which the outcome in test [2] was inactive.
On to `Cc1c(COc2ccc3nc(CN)c(NCc4cccc(C#N)c4)n3c2)cccc1-c1ccc(F)cc1`, for which, in test [2], the result was inactive.
In test [5], `N#Cc1cncc(COc2cc(O[C@H]3CCc4c(-c5ccccc5F)cccc43)c(Cl)cc2CN2CC[C@@H](O)C2)c1` had an IC50 of under 0.1 µM.
On to `Cc1c(COc2ccc3nc(CN)c(NCCc4ccccc4)n3c2)cccc1-c1ccc(F)cc1`, for which the result in test [2] was inactive.
Consider `Cc1c(COc2ccc3nc(CN)c(NC(C)c4ccccc4)n3c2)cccc1-c1ccccc1` (stereo not drawn), for which the result in test [2] (filed as antagonist) and in test [3] was Active. Also, the IC50 in test [4] came out at 9.33 µM.
In the case of `Cc1cc2nc(CN)c(NCc3ccccc3)n2cc1OCc1cccc(-c2ccc3c(c2)OCCO3)c1C`, the result in test [2] (filed as antagonist) was Active. Besides, in test [4], the IC50 came to 1.83 µM.
For `Cc1c(COc2ccc3nc(CN)c(NCc4ccccc4)n3c2)cccc1-c1ccc2c(c1)OCCO2`, the result in test [2] (filed as antagonist) was Active. Further, in test [4], the IC50 was 22.9 µM.
For the molecule `Cc1c(COc2ccc3nc([C@@H](N)CO)c(NCc4ccccc4)n3c2)cccc1-c1ccccc1`, the result in test [2] was inactive.
The molecule `Cc1c(-c2ccccc2)cccc1-c1nc2c(s1)CNCC2` registered an IC50 in test [6] of at most 0.1 µM.
On to `Cc1c(COc2ccc3nc(CN)c(NCCc4ccccc4)n3c2)cccc1-c1ccccc1`, for which the outcome in test [2] (filed as antagonist) and in test [3] was Active. Besides, in test [4], the IC50 amounted to 16.8 µM.

The record behind these values is ChEMBL document CHEMBL4732269, “Design, Synthesis, and Biological Evaluation of Imidazopyridines as PD-1/PD-L1 Antagonists” (ACS Med Chem Lett, 2021).
